Measurements as given in ChEMBL document CHEMBL1149813, “Synthesis of 6-amino-1,4-dihydropyridines that prevent calcium overload and neuronal death” (2008).

Assays:
SH-SY5Y [1] = assay: Neuroprotective activity against human SH-SY5Y cells assessed as reduction in K+-induced LDH release at 0.3 uM relative to control; type: functional; design: scale not given: the % may be the effect or the level left
In short: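 SH-SY5Y neuroblastoma cells maintained in DMEM with 10% FCS at 37 °C in 5% CO2, used at passages 3–16. Cells treated before confluence in serum-free DMEM. Cell death from Ca2+ overload induced by 70 mM K+, read as LDH release. Compounds tested at 0.3 (unit as printed); nimodipine as reference. Means ± SEM, at least three cultures in quadruplicate.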

SH-SY5Y [2] = assay: Neuroprotective activity against human SH-SY5Y cells assessed as reduction in H2O2-induced LDH release at 0.3 uM relative to control; type: functional; design: scale not given: the % may be the effect or the level left
SH-SY5Y [3] = assay: Neuroprotective activity against calcium overload-induced cell death in human SH-SY5Y cells at 0.3 uM in presence of K+ relative to control; type: functional
In short: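 SH-SY5Y cells (passages 3–16 after thawing) were grown in DMEM with 10% FCS, glutamine and penicillin/streptomycin at 37 °C in 5% CO2. They were treated with compound before confluence in serum-free DMEM and challenged with 70 mM K+. Read-out was the reduction in the increase of LDH released, relative to a drug-free control. Means ± SEM from at least three cultures in quadruplicate.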

SH-SY5Y [4] = assay: Blockade of high K+-induced increase in calcium uptake in human SH-SY5Y cells at 0.3 uM relative to control; type: functional
SH-SY5Y [5] = assay: Neuroprotective activity against free radical-induced cell death in human SH-SY5Y cells at 0.3 uM in presence of H2O2 relative to control

SMILES | Activity (SH-SY5Y [1]) | Activity (SH-SY5Y [2]) | Activity (SH-SY5Y [3]) | Activity (SH-SY5Y [4]) | Activity (SH-SY5Y [5])
CCOC(=O)C1=C(C)NC(N)=C(C#N)C1c1ccncc1 (stereo not given) | 70.5% | 66.7% | 43.3% | 32.6% | 46.7%
Cc1ccc(C2C(C#N)=C(N)NC3=C2C(=O)CC(C)(C)C3)cc1 (stereo not given) | 68.4% | 88.6% | 44.4% | 28.6% | 14.9%
CC1(C)CC(=O)C2=C(C1)NC(N)=C(C#N)C2c1ccncc1 (stereo not given) | 71.4% | 77.7% | 39.5% | 50.4% | 29.1%
COc1ccc(C2C(C#N)=C(N)NC3=C2C(=O)CC(C)(C)C3)cc1 (stereo not given) | 69.3% | 77.8% | 43.2% | 12.6% | 29%
CC1(C)CC(=O)C2=C(C1)NC(N)=C(C#N)C2c1ccc(F)cc1 (stereo not given) | 69.9% | 75.4% | 42.3% | 63.9% | 32.4%
CCOC(=O)C1=C(C)NC(N)=C(C#N)C1c1ccc(OC)c(OC)c1 (stereo not given) | 80.5% | 70.2% | 31.2% | 21.8% | 40.8%
CC1(C)CC(=O)C2=C(C1)NC(N)=C(C#N)C2c1ccccc1 (stereo not given) | 61.2% | 84.2% | 54.7% | 20.8% | 20.6%
CCOC(=O)C1=C(C)NC(N)=C(C#N)C1c1ccc([N+](=O)[O-])cc1 (stereo not given) | 68.9% | 83.4% | 45.7% | 17.6% | 23.1%
CCOC(=O)C1=C(C)NC(N)=C(C#N)C1c1ccccc1OC (stereo not given) | 78.2% | 88.4% | 31.5% | 24.3% | 15%
CCOC(=O)C1=C(C)NC(N)=C(C#N)C1c1cccc(OC)c1 (stereo not given) | 77.9% | 86.1% | 32.1% | 25% | 27.7%
CCOC(=O)C1=C(C)NC(N)=C(C#N)C1c1cccc([N+](=O)[O-])c1 (stereo not given) | 79.4% | 84.5% | 30.3% | 27.8% | 21.2%
CCOC(=O)C1=C(C)NC(N)=C(C#N)C1c1ccccc1 (stereo not given) | 76.26% | 86.7% | 34.1% | 34.03% | 17.3%
CCOC(=O)C1=C(C)NC(N)=C(C#N)C1c1ccc(F)cc1 (stereo not given) | 72.8% | 82.2% | 39.8% | 7.2% | 24.7%
CCOC(=O)C1=C(C)NC(N)=C(C#N)C1c1ccccc1C(F)(F)F (stereo not given) | 72.11% | 78.6% | 40.2% | 30.4% | 28.2%
CCOC(=O)C1=C(C)NC(N)=C(C#N)C1c1cccnc1 (stereo not given) | 70.5% | 84.5% | 43.4% | 14.1% | 21.2%
CCOC(=O)C1=C(C)NC(N)=C(C#N)C1c1ccc(-c2ccccc2)cc1 (stereo not given) | 90.9% | 80.3% | 12.9% | 23.9% | 26.2%
CCOC(=O)C1=C(C)NC(N)=C(C#N)C1c1ccc(OC)cc1 (stereo not given) | 89.9% | 77.7% | 14.4% | 11.8% | 31.3%
CCOC(=O)C1=C(C)NC(N)=C(C#N)C1c1ccc(C)cc1 (stereo not given) | 72.3% | 69.7% | 40.8% | 16.9% | 42.4%
CCOC(=O)C1=C(C)NC(N)=C(C#N)C1c1ccccc1[N+](=O)[O-] (stereo not given) | 71.11% | 98.8% | 42.6% | 16.1% | 1.6%
COCCOC(=O)C1=C(C)NC(C)=C(C(=O)OC(C)C)C1c1cccc([N+](=O)[O-])c1 (stereo not given) [NIMODIPINE] | 75% | 75.4% | 35.9% | 45.5% | 36.03%
